In ChEMBL document CHEMBL4017511, “Discovery of Fragment-Derived Small Molecules for in Vivo Inhibition of Ketohexokinase (KHK)” (J Med Chem, 2017):
Converted amounts (≈) assume the structure as drawn. Blank lines part the entries; values can stand above or below the molecule they belong to. The source made the active and inactive calls. The rule behind the calls is not given here.

Tests used:
[1] = target: T1, Ketohexokinase (Homo sapiens, UniProt P50053); assay: Inhibition of recombinant human N-terminal His-tagged KHK expressed in Escherichia coli BL21(DE3) using fructose as substrate incubated for 30 mins followed by ATP addition measured for 30 mins by pyruvate kinase-lactate dehydrogenase coupled enzyme assay
T1 sequence (P50053 whole entry): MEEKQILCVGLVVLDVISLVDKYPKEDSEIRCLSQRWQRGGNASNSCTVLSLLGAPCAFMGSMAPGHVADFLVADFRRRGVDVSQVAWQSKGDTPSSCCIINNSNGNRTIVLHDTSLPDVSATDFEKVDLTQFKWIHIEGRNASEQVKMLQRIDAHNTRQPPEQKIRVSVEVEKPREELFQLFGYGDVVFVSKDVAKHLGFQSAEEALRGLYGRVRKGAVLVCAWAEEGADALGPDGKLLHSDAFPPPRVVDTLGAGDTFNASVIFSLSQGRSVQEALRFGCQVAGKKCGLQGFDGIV
How it was run: (§1)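 Thrombin-cleaved (His-tag removed) human or rat KHK at 10 nM, preincubated 30 min at room temperature with compound (11-point series, 2.5% DMSO). Started with 0.2 mM ATP; NADH A340 read kinetically for 30 min. IC50 from nonlinear fit of percent inhibition; mean of replicates.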

[2] = Apparent clearance in human liver microsomes; format: ADME, microsome; settings: read-out: CLH(app)
[3] = Octanol/water partition coefficient, log D of the compound at pH 7.4 by shake-flask method; format: physicochemical
How it was run: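 LogD measured by shake-flask octanol:water partition at pH 7.4.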

[4] = Volume of distribution in rat at 1 mg/kg, iv; format: ADME, organism-based; settings: in vivo
How it was run: (§2)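 Rat PK following a 1 mg/kg intravenous dose; systemic clearance, volume of distribution and effective half-life derived from plasma exposure.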

[5] = tested on: Rattus norvegicus; assay: Time required for plasma concentration to reach above in vitro rat KHK IC50 in rat at 150 mg/kg, po
How it was run: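 Rats dosed orally at 150 mg/kg as a nanocrystal suspension (1% polyvinylpyrrolidone / 0.025% sodium lauryl sulfate / 1% pluronic).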

[6] = Half life in rat at 1 mg/kg, iv; format: ADME, organism-based; settings: in vivo; how it was run: as §2
[7] = target: T2, Cytochrome P450 2C8 (Homo sapiens, UniProt P10632); assay: Inhibition of human CYP2C8 at 3 uM; format: ADME
T2 sequence (P10632 whole entry): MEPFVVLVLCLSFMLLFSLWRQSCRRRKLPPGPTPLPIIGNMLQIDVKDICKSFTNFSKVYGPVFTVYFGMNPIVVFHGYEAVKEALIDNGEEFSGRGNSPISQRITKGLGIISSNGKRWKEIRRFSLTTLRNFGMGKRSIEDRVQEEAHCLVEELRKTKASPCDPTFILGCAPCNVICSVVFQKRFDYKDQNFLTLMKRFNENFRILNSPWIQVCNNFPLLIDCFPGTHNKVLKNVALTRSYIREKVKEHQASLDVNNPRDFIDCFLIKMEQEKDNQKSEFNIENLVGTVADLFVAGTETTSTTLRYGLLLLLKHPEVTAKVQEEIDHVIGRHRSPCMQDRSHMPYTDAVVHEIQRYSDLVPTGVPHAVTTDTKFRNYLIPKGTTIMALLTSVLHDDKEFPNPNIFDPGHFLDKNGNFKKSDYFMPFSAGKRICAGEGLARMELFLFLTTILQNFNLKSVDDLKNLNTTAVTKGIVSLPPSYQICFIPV

[8] = target: T3, Ketohexokinase (Rattus norvegicus, UniProt Q02974); assay: Inhibition of recombinant rat N-terminal His-tagged KHK expressed in Escherichia coli BL21(DE3) using fructose as substrate incubated for 30 mins followed by ATP addition measured for 30 mins by pyruvate kinase-lactate dehydrogenase coupled enzyme assay; how it was run: as §1
T3 sequence (Q02974 whole entry): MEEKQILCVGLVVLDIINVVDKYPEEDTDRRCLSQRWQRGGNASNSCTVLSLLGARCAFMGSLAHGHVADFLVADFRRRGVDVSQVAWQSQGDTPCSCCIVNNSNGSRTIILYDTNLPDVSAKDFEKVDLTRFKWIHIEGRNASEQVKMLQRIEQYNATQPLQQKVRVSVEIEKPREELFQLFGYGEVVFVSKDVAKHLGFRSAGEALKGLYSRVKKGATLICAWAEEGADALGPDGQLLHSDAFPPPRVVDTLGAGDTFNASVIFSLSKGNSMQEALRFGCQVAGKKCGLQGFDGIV

[9] = Cmax in rat at 5 mg/kg; format: ADME, organism-based; parameters: dose 5 mg/kg; settings: in vivo
[10] = target: T1, Ketohexokinase
[11] = tested on: Rattus norvegicus; assay: In vivo inhibition of fructose metabolism in po dosed Sprague-Dawley rat assessed as increase in plasma fructose level administered for 1 hr followed by oral bolus fructose administration measured after 2 mins by LC/MS analysis; format: functional, organism-based
How it was run: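 Fasted (16 h) non-cannulated male Sprague Dawley rats were dosed orally with compound in a 0.5% methylcellulose nano-milled suspension. One hour later they received 2 g/kg oral fructose. Tail-vein K2EDTA plasma was methanol-extracted with 13C6-fructose internal standard and analysed by HILIC LC-MS/MS; n = 6-8.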

[12] = Thermodynamic solubility of compound at pH 7.4; format: physicochemical; settings: buffer, read-out: Therm_solubility
How it was run: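 Thermodynamic solubility determined at pH 7.4.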

[13] = Apparent clearance in rat liver microsomes; format: ADME, microsome; settings: read-out: CLH(app)
[14] = target: Cytochrome P450 3A4 (Homo sapiens, UniProt P08684); assay: Inhibition of human CYP3A4 at 3 uM; format: ADME
[15] = tested on: Rattus norvegicus; assay: Oral bioavailability in rat at 5 mg/kg; format: ADME, organism-based; settings: in vivo
[16] = Fraction unbound in human plasma at 10 uM measured at 2 to 24 hrs by equilibrium dialysis method; format: ADME, cell-free
[17] = target: T1, Ketohexokinase; remark: listed apart in the source
[18] = tested on: Rattus norvegicus; assay: In vivo inhibition of KHK-C in po dosed Sprague-Dawley rat assessed as decrease in F1P levels in liver administered for 1 hr followed by bolus fructose administration measured 2 mins after iv infusion by LC/MS analysis; format: functional
How it was run: (§3)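 Male Sprague Dawley rats (~200 g, jugular-cannulated) were fasted 16 h and given oral compound as a 0.5% methylcellulose nano-milled suspension. After 1 h they received an i.v. fructose bolus of 500 mg/kg over 20 s, and were decapitated 2 min later. Liver and kidney F1P was quantified by ion-exchange LC/MS/MS against a 13C-xylitol internal standard. ED50 from a four-parameter fit; n = 7-8.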

[19] = tested on: Rattus norvegicus; assay: In vivo inhibition of KHK-C in po dosed Sprague-Dawley rat assessed as decrease in F1P levels in kidney administered for 1 hr followed by bolus fructose administration measured 2 mins after iv infusion by LC/MS analysis; format: functional; how it was run: as §3
[20] = target: Cytochrome P450 2C19 (Homo sapiens, UniProt P33261); assay: Inhibition of human CYP2C19 at 3 uM; format: ADME
[21] = tested on: Rattus norvegicus; assay: AUClast in rat at 5 mg/kg, po; format: ADME, organism-based; parameters: dose 5 mg/kg, route oral, time 0 - last; settings: in vivo
[22] = target: Cytochrome P450 2C9 (Homo sapiens, UniProt P11712); assay: Inhibition of human CYP2C9 at 3 uM; format: ADME
[23] = Apparent permeability in RRCK cells by LC-MS/MS analysis; format: ADME, cell-based, Canis lupus familiaris, MDCKII-LE; settings: dog, MDCK
[24] = target: Voltage-gated inwardly rectifying potassium channel KCNH2 (Homo sapiens, UniProt Q12809); assay: Inhibition of human ERG
[25] = tested on: HepG2; assay: Cytotoxicity against human HepG2 cells up to 300 uM after 72 hrs; format: cell-based; settings: hepg2, 72 h
How it was run: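 HepG2 cells incubated with compound at concentrations up to 300 µM for 72 hours to assess toxicity.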

[26] = target: T4, Cytochrome P450 1A2 (Homo sapiens, UniProt P05177); assay: Inhibition of human CYP1A2 at 3 uM; format: ADME
T4 sequence (P05177 whole entry): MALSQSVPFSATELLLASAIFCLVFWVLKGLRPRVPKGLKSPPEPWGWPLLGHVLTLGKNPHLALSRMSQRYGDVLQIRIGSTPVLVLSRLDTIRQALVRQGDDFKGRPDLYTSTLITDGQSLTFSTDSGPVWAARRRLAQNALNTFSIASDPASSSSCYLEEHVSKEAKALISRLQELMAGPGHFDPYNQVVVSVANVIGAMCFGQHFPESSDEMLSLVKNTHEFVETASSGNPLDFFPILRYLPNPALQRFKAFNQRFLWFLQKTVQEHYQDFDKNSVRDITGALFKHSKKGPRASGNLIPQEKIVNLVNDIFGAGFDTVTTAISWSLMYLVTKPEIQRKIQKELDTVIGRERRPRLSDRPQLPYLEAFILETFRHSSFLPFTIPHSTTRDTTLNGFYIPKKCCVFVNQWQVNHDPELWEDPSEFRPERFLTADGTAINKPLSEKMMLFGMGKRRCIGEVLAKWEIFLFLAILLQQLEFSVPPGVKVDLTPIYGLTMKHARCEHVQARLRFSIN

[27] = target: Cytochrome P450 2D6 (Homo sapiens, UniProt P10635); assay: Inhibition of human CYP2D6 at 3 uM; format: ADME
[28] = tested on: Salmonella typhimurium; assay: Genotoxicity in Salmonella typhimurium by Ames test; format: toxicity; settings: salmonella enterica subsp. enterica serovar typhimurium
[29] = target: T1, Ketohexokinase; assay: Binding affinity to full length recombinant human biotin-labeled KHK by SPR assay
How it was run: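 Full-length biotinylated KHK captured on a streptavidin sensor (7000-8000 RU). Run buffer was 50 mM HEPES pH 7.4, 150 mM NaCl, 0.01% P20, 500 µM TCEP, 3% DMSO at 25 °C. Eleven 2-fold concentrations from 300 µM top, stop-flow with 60 s association and ≥120 s dissociation. Data double-referenced and DMSO-corrected; KD by steady-state affinity fit, n=1.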

[30] = target: T5, Ketohexokinase (Homo sapiens) (UniProt P50053); assay: Inhibition of recombinant full length human His-tagged KHK expressed in Escherichia coli BL21(DE3) using at 240 uM by 1D NMR-STD spectroscopic method
T5 sequence (whole entry): T1 sequence (P50053 whole entry)
How it was run: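 Full-length His-tagged human KHK (tag retained) at 5 μM in 50 mM Tris-d, 100 mM NaCl, 2 mM TCEP-d, 5% glycerol-d, pH 7.5, 298 K. AMP-PMP at 240 μM served as positive control. Saturation-transfer difference NMR used 512 scans and 3 s Gaussian on/off-resonance saturation. Binding was called from positive difference signals, with ligands assigned against each fragment's 1D 1H reference spectrum.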

[31] = Rattus norvegicus, Sprague-Dawley

Sequence of Cytochrome P450 2D6 (P10635 whole entry): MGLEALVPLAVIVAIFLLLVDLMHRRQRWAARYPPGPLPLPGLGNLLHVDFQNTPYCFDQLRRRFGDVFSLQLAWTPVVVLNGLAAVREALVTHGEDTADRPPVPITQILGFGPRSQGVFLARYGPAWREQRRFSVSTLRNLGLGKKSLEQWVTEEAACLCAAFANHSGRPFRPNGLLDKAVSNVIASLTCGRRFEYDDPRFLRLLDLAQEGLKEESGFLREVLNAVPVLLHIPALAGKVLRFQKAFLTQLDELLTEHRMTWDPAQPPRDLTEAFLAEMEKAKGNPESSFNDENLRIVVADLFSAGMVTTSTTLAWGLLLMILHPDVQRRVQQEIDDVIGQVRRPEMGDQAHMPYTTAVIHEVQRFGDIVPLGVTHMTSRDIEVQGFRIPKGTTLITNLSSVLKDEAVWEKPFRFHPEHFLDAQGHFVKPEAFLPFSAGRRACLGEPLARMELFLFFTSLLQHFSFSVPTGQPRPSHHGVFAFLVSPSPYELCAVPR
Sequence of Cytochrome P450 3A4 (P08684 whole entry): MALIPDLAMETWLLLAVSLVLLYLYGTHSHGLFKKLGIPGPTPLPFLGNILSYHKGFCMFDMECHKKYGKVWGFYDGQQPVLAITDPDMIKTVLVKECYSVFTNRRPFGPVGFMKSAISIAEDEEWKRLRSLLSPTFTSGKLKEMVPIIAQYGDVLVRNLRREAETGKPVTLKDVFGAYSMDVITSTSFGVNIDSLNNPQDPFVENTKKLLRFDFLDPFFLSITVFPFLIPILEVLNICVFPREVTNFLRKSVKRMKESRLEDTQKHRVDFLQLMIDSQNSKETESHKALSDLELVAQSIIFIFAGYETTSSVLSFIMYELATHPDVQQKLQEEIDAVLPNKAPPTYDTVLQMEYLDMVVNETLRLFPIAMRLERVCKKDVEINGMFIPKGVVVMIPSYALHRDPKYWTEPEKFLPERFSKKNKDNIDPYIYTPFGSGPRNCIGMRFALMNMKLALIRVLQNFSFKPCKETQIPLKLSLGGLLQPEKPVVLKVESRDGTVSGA
Sequence of Voltage-gated inwardly rectifying potassium channel KCNH2 (Q12809 whole entry): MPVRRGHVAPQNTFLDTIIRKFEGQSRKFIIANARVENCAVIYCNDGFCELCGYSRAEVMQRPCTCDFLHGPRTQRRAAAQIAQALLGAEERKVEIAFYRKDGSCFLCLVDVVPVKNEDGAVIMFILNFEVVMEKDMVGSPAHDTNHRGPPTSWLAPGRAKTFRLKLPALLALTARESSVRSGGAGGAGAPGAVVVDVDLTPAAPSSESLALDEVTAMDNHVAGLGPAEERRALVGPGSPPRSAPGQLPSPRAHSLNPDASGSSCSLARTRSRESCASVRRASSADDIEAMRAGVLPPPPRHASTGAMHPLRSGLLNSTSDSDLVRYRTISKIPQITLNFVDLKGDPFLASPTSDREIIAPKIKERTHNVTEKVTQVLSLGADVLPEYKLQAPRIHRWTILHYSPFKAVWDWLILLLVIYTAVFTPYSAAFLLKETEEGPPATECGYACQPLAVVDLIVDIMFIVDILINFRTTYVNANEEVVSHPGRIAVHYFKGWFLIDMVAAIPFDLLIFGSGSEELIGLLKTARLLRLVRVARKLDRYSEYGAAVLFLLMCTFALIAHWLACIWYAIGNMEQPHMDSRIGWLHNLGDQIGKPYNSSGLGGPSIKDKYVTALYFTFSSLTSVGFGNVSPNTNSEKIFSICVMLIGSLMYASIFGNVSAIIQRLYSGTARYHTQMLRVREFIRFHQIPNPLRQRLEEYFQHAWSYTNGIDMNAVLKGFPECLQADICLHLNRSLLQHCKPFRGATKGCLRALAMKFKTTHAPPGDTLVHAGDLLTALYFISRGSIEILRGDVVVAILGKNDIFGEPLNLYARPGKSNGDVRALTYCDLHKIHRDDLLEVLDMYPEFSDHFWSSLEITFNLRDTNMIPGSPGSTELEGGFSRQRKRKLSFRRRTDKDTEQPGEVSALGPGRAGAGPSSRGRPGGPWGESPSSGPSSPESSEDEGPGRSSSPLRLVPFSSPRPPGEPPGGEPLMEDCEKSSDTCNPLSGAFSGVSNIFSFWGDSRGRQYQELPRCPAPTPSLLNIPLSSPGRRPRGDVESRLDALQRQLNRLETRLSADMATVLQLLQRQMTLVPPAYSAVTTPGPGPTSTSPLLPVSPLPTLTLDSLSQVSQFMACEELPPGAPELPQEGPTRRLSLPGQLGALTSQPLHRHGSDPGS
Sequence of Cytochrome P450 2C9 (P11712 whole entry): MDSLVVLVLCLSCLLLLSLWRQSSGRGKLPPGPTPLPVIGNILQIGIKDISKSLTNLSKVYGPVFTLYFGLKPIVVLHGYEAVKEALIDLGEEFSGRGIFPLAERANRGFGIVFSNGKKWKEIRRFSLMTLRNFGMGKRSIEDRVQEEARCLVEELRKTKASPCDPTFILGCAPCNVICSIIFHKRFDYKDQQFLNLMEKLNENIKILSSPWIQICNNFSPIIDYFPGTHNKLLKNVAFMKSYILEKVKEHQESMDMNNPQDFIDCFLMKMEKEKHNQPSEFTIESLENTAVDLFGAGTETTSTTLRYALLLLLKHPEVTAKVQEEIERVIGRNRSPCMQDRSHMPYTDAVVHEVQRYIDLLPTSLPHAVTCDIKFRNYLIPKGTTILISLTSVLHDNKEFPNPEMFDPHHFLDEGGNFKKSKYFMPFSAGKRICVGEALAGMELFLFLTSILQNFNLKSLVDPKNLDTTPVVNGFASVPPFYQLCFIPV
Sequence of Cytochrome P450 2C19 (P33261 whole entry): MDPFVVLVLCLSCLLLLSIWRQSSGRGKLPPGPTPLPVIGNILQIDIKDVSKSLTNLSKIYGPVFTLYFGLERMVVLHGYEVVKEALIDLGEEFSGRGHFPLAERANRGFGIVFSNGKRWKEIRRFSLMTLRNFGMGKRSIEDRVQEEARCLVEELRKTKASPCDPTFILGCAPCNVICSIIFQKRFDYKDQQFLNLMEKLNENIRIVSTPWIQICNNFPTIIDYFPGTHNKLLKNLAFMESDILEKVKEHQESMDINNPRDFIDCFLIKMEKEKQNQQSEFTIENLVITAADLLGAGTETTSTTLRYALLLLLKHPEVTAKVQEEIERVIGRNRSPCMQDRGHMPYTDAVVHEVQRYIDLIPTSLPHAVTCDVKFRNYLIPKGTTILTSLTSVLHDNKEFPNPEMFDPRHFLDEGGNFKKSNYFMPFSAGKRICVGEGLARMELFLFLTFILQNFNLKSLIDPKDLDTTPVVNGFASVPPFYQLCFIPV

Structure (SMILES): C[C@@]1(O)CCN(c2c(C#N)c(C(F)(F)F)nc3cc[nH]c23)C1
IC50 ([1]; read-out: IC50): 24.2 µM
microsomal CLint [2]: < 8 µL/min/mg
logD [3]: 2.1

Structure (SMILES): C[C@]1(O)CCN(c2nc(N3C[C@H](O)[C@@H](O)C3)cc(C(F)(F)F)c2C#N)C1
Vd [4]: 1.38 L/kg
Time [5]: 14 h
half-life [6]: 1.2 h
inhibition (INH) [7]: Not Active
IC50 ([8]; read-out: IC50): 0.34 µM
IC50 ([8]; read-out: pIC50 (converted)): 0.501 µM
Cmax [9]: 2940 ng/mL
IC50 [10]: 0.39 µM
inhibition [11]: Dose-dependent effect
solubility thermodynamic [12]: 503 µM (≈ 187 µg/mL)
microsomal CLint [13]: < 8 µL/min/mg
inhibition (INH) [14]: Not Active
F [15]: 45%
fraction unbound at 10 µM [16]: 0.13
IC50 [17]: 0.316 µM
inhibition [18]: Dose-dependent effect
pED50 [18]: 1.48
ED50 [18, 31]: 30 mg/kg
inhibition [19]: Dose-dependent effect
pED50 [19]: 1.2
ED50 [19, 31]: 15.7 mg/kg
microsomal CLint [2]: < 8 µL/min/mg
inhibition (INH) [20]: Not Active
AUClast [21]: 14500 ng·h/mL
inhibition (INH) [22]: Not Active
Papp [23]: 3.5 ×10⁻⁶ cm/s
logD [3]: 2.2
inhibition (INH) [24]: Not Active
Activity [25]: Non-Toxic
inhibition (INH) [26]: Not Active
inhibition (INH) [27]: Not Active
Activity [28]: Non-Toxic

Structure (SMILES): Cc1c[nH]c2ncnc(N3CCC[C@@H](CO)C3)c12
IC50 ([1]; read-out: IC50): 118 µM
IC50 ([1]; read-out: pIC50 (converted)): 120 µM
Kd [29]: 20 µM
inhibition [30]: Active

The remaining molecules from weak to strong by IC50 ([1]; read-out: IC50), led by results:

IC50 ([1]; read-out: IC50): 16.8 µM
Structure (SMILES): N#Cc1c(C(F)(F)F)cc(N2CCN(CCO)CC2)nc1N1CCCC(CO)C1 (stereo not drawn)

IC50 ([1]; read-out: IC50): 1.48 µM
microsomal CLint [2]: 103 µL/min/mg
logD [3]: 2.8
Structure (SMILES): CCc1cc2nc(C(F)(F)F)c(C#N)c(N3CCC(C)(O)C3)c2[nH]1 (racemic)
